Activity calls are given as the source filed them. The calls are words filed in the database; no cut-off is given here.
Columns and labels:
SF-295 [1] = assay: Cytotoxicity against human SF295 cells after 44 hrs by MTT assay; assay type: functional; conditions: SF-295, 44 h, read-out: ED50 (the source's name)
How it was run: (§1)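 Exposure to compound lasted 44 h. SF-295 cells were kept in RPMI 1640 and A549 cells in F-12, each with 10% FBS, antibiotics and L-glutamine, at 37 °C and 5% CO2. Medium was then replaced with MTT-containing medium (phenol red-free RPMI for SF-295, F-12 for A549) up to 48 h total. Cells were solubilized overnight at room temperature in HCl/Triton X-100/isopropanol stop solution, and absorbance was read at 540 and 650 nm. ED50 was derived from the dose-response.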

A549 = assay: Cytotoxicity against human A549 cells after 44 hrs by MTT assay; assay type: functional; conditions: A549, 44 h, read-out: ED50 (the source's name); how it was run: as §1
SF-295 [2] = assay: Cellular uptake in human SF295 cells assessed as perinuclear localization at 500 nM after 24 hrs by fluorescence microscopy; assay type: functional, cell-based
How it was run: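 SF-295 glioma cells, from NCI, grown in RPMI 1640 with 10% FBS, amphotericin B, penicillin/streptomycin and L-glutamine at 37 °C, 5% CO2. Plated on coverslips and exposed to compound at 500 nM for 24 h at about 45% confluency. Then washed three times in PBS, fixed in 4% formaldehyde for 15 min, nuclei stained with DAPI, and compound fluorescence imaged.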

COc1cc(/C=C/c2cc3c(c(OC)c2)O[C@]2(C)C[C@@H](O)[C@@H](O)C(C)(C)[C@H]2C3)cc(O)c1/C=C/c1ccc([N+](=O)[O-])cc1
EC50 (SF-295 [1]): 40 nM
EC50 (A549): 700 nM

COc1ccc(/C=C/c2cc(O)c(/C=C/c3ccc(N)cc3)c(OC)c2)cc1OC
EC50 (SF-295 [1]): > 1000 nM
EC50 (A549): > 10000 nM

COc1ccc(/C=C/c2cc(O)c(/C=C/c3ccc([N+](=O)[O-])cc3)c(OC)c2)cc1OC
EC50 (SF-295 [1]): > 1000 nM
EC50 (A549): > 10000 nM

COc1cc(/C=C/c2cc3c(c(OC)c2)O[C@]2(C)C[C@@H](O)[C@@H](O)C(C)(C)[C@H]2C3)cc(O)c1/C=C/c1ccc(N)cc1
EC50 (SF-295 [1]): 20 nM
EC50 (A549): 3200 nM

COc1cc(/C=C/c2cc3c(c(OC)c2)O[C@]2(C)CC[C@@H](O)C(C)(C)[C@H]2C3)cc(O)c1/C=C/c1ccc([N+](=O)[O-])cc1
EC50 (SF-295 [1]): 100 nM
EC50 (A549): 2700 nM
Activity (SF-295 [2]): Active

COc1cc(/C=C/c2cc(O)c(/C=C/c3ccc([N+](=O)[O-])cc3)c(O)c2)cc2c1O[C@]1(C)CC[C@@H](O)C(C)(C)[C@H]1C2
EC50 (SF-295 [1]): 50 nM
EC50 (A549): 800 nM

COc1cc(/C=C/c2cc3c(c(OC)c2)O[C@]2(C)CC[C@@H](O)C(C)(C)[C@H]2C3)cc(O)c1/C=C/c1ccc(N)cc1
EC50 (SF-295 [1]): 400 nM
EC50 (A549): 3000 nM

Source: ChEMBL document CHEMBL1221389, “Fluorescent schweinfurthin B and F analogs with anti-proliferative activity” (2010)
